In ChEMBL document CHEMBL1156136, “Hypoxia-activated prodrugs: substituent effects on the properties of nitro seco-1,2,9,9a-tetrahydrocyclopropa[c]benz[e]indol-4-one (nitroCBI) prodrugs of DNA minor groove alkylating agents” (J Med Chem, 2009):
Active and inactive are the calls of the source. No cut-off for these calls is given here.

How the values were obtained:
SK-OV-3 [1] = assay: Cytotoxicity against human SKOV3 cells in oxic condition after 4 hrs by sulforhodamine B assay; format: functional, cell-based; settings: SK-OV-3, 4 h
How it was run: (§1)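 Log-phase monolayers exposed to drug for 4 h under aerobic (20% O2) or anoxic (<20 ppm O2) conditions, then sulforhodamine B staining 5 days later. IC50 interpolated as concentration lowering cell density to 50% of same-plate controls. HCR = IC50(oxic)/IC50(hypoxic), mean of intraexperiment ratios. A549 P450R line is a stable transfectant with 9-fold higher cytochrome c reduction rate than parent.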

SK-OV-3 [2] = assay: Cytotoxicity against human SKOV3 cells in hypoxic condition after 4 hrs by sulforhodamine B assay; format: functional, cell-based; settings: SK-OV-3, 4 h; how it was run: as §1
SK-OV-3 [3] = assay: Hypoxic cytotoxicity ratio, IC50 for human SKOV3 cells in oxic condition to IC50 for human SKOV3 cells in hypoxic condition; format: functional; how it was run: as §1
HT-29 [4] = assay: Cytotoxicity against human HT-29 cells in oxic condition after 4 hrs by sulforhodamine B assay; format: functional, cell-based; settings: HT-29, 4 h; how it was run: as §1
HT-29 [5] = assay: Cytotoxicity against human HT-29 cells in hypoxic condition after 4 hrs by sulforhodamine B assay; format: functional, cell-based; settings: HT-29, 4 h; how it was run: as §1
HT-29 [6] = assay: Hypoxic cytotoxicity ratio, IC50 for human HT-29 cells in oxic condition to IC50 for human HT-29 cells in hypoxic condition; format: functional; how it was run: as §1
HT-29 [7] = assay: Cytotoxicity against human HT-29 cells assessed as cell kill in hypoxic condition by clonogenic assay; format: functional
How it was run: (§2)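 Clonogenic assay on single-cell suspensions from dissociated HT29 spheroids, about 1 × 10⁶ cells/mL. Drug exposure 4 h at 37 °C under 5% CO2 in O2 or in N2. Colonies grown 14 days, methylene blue stained, >50 cells counted. Surviving fraction = PE(treated)/PE(control); C10 is the concentration giving 10% survival, from the fitted curve.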

HT-29 [8] = assay: Hypoxic cytotoxicity ratio, IC50 for human HT-29 cells in oxic condition to IC50 for human HT-29 cells in hypoxic condition by clonogenic assay; format: functional
Mus musculus = assay: Toxicity in mouse at 100 umol/kg, ip; format: organism-based; settings: in vivo
SiHa [9] = assay: Antitumor activity against human SiHa tumor bearing mouse assessed as log reduction of cell kill at 42 umol/kg, iv irradiated 5 mins before 15 Gy dose by cologenic assay; format: functional
How it was run: (§3)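 SiHa xenografts grown subcutaneously (10⁷ cultured cells) in female homozygous nude CD1-Foxn1nu/nu mice, randomised at mean tumour diameter 8-10 mm. Single iv tail-vein dose, 42 μmol/kg, in 5% DMSO/20% PEG-400/75% lactate buffer pH 4.0. Given alone or 5 min after 15 Gy irradiation. Tumours excised 18 h later, enzymatically dissociated, clonogenic survivors per gram counted. Groups of 3-5 mice; ANOVA with Holm-Sidak on log data.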

SiHa [10] = assay: Antitumor activity against human SiHa tumor bearing mouse assessed as cell kill at 42 umol/kg, iv; format: functional; how it was run: as §3
HCT-116 [11] = assay: Cytotoxicity against human HCT116 cells in oxic condition after 4 hrs by sulforhodamine B assay; format: functional, cell-based; settings: HCT-116, 4 h; how it was run: as §1
HCT-116 [12] = assay: Cytotoxicity against human HCT116 cells in hypoxic condition after 4 hrs by sulforhodamine B assay; format: functional, cell-based; settings: HCT-116, 4 h; how it was run: as §1
HCT-116 [13] = assay: Hypoxic cytotoxicity ratio, IC50 for human HCT116 cells in oxic condition to IC50 for human HCT116 cells in hypoxic condition; format: functional; how it was run: as §1
C-33-A [14] = assay: Cytotoxicity against human C33A cells in oxic condition after 4 hrs by sulforhodamine B assay; format: functional, cell-based; how it was run: as §1
C-33-A [15] = assay: Cytotoxicity against human C33A cells in hypoxic condition after 4 hrs by sulforhodamine B assay; format: functional, cell-based; how it was run: as §1
C-33-A [16] = assay: Hypoxic cytotoxicity ratio, IC50 for human C33A cells in oxic condition to IC50 for human C33A cells in hypoxic condition; format: functional; how it was run: as §1
SiHa [17] = assay: Cytotoxicity against human SiHa cells in oxic condition after 4 hrs by sulforhodamine B assay; format: functional, cell-based; how it was run: as §1
SiHa [18] = assay: Cytotoxicity against human SiHa cells in hypoxic condition after 4 hrs by sulforhodamine B assay; format: functional, cell-based; how it was run: as §1
SiHa [19] = assay: Hypoxic cytotoxicity ratio, IC50 for human SiHa cells in oxic condition to IC50 for human SiHa cells in hypoxic condition; format: functional; how it was run: as §1
A549 [20] = assay: Cytotoxicity against human A549 cells in oxic condition after 4 hrs by sulforhodamine B assay; format: functional, cell-based; settings: A549, 4 h; how it was run: as §1
A549 [21] = assay: Cytotoxicity against human A549 cells in hypoxic condition after 4 hrs by sulforhodamine B assay; format: functional, cell-based; settings: A549, 4 h; how it was run: as §1
A549 [22] = assay: Hypoxic cytotoxicity ratio, IC50 for human A549 cells in oxic condition to IC50 for human A549 cells in hypoxic condition; format: functional; how it was run: as §1
A549 [23] = assay: Cytotoxicity against human A549 cells overexpressing human NADPH/cytochrome P450 oxidoreductase in oxic condition after 4 hrs by sulforhodamine B assay; format: functional, cell-based; settings: A549, 4 h; how it was run: as §1
A549 [24] = assay: Cytotoxicity against human A549 cells overexpressing human NADPH/cytochrome P450 oxidoreductase in hypoxic condition after 4 hrs by sulforhodamine B assay; format: functional, cell-based; settings: A549, 4 h; how it was run: as §1
A549 [25] = assay: Hypoxic cytotoxicity ratio, IC50 for oxic condition to IC50 for hypoxic condition in human A549 cells overexpressing human NADPH/cytochrome P450 oxidoreductase; format: functional; how it was run: as §1
[26] = Cytotoxicity against human H1299 cells in oxic condition after 4 hrs by sulforhodamine B assay; format: functional, cell-based; settings: NCI-H1299, 4 h; how it was run: as §1
[27] = Cytotoxicity against human H1299 cells in hypoxic condition after 4 hrs by sulforhodamine B assay; format: functional, cell-based; settings: NCI-H1299, 4 h; how it was run: as §1
[28] = Hypoxic cytotoxicity ratio, IC50 for human H1299 cells in oxic condition to IC50 for human H1299 cells in hypoxic condition; format: functional, NCI-H1299; how it was run: as §1
NCI-H460 [29] = assay: Cytotoxicity against human H460 cells in oxic condition after 4 hrs by sulforhodamine B assay; format: functional, cell-based; settings: NCI-H460, 4 h; how it was run: as §1
NCI-H460 [30] = assay: Cytotoxicity against human H460 cells in hypoxic condition after 4 hrs by sulforhodamine B assay; format: functional, cell-based; settings: NCI-H460, 4 h; how it was run: as §1
NCI-H460 [31] = assay: Hypoxic cytotoxicity ratio, IC50 for human H460 cells in oxic condition to IC50 for human H460 cells in hypoxic condition; format: functional; how it was run: as §1
PC-3 [32] = assay: Cytotoxicity against human PC3 cells in oxic condition after 4 hrs by sulforhodamine B assay; format: functional, cell-based; settings: PC-3, 4 h; how it was run: as §1
PC-3 [33] = assay: Cytotoxicity against human PC3 cells in hypoxic condition after 4 hrs by sulforhodamine B assay; format: functional, cell-based; settings: PC-3, 4 h; how it was run: as §1
PC-3 [34] = assay: Hypoxic cytotoxicity ratio, IC50 for human PC3 cells in oxic condition to IC50 for human PC3 cells in hypoxic condition; format: functional; how it was run: as §1
A-375 [35] = assay: Cytotoxicity against human A375 cells in oxic condition after 4 hrs by sulforhodamine B assay; format: functional, cell-based; settings: A-375, 4 h; how it was run: as §1
A-375 [36] = assay: Cytotoxicity against human A375 cells in hypoxic condition after 4 hrs by sulforhodamine B assay; format: functional, cell-based; settings: A-375, 4 h; how it was run: as §1
A-375 [37] = assay: Hypoxic cytotoxicity ratio, IC50 for human A375 cells in oxic condition to IC50 for human A375 cells in hypoxic condition; format: functional; how it was run: as §1
HT-29 [38] = assay: Cytotoxicity against human HT-29 cells assessed as surviving fraction in oxic condition at 30 uM by clonogenic assay; format: functional; how it was run: as §2

With COc1cc2cc(C(=O)N3CC(CCl)c4c3cc([N+](=O)[O-])c3cccc([N+](=O)[O-])c43)[nH]c2c(OC)c1OC (configuration not stated) the IC50 (SK-OV-3 [1]) was 55000 nM, the IC50 (SK-OV-3 [2]) was over 50000 nM and the “Ratio IC50” value (SK-OV-3 [3]) was under 1.1. The IC50 (HT-29 [4]) was 34000 nM, the IC50 (HT-29 [5]) was 33000 nM and the “Ratio IC50” value (HT-29 [6]) was 1.2.

With CN(C)CCOc1ccc2[nH]c(C(=O)N3CC(CCl)c4c3cc([N+](=O)[O-])c3cc(S(N)(=O)=O)ccc43)cc2c1 (configuration not stated) the C10 (HT-29 [7]) was 0.4 µM, the “Ratio IC50” value (HT-29 [8]) was 125 and the Activity (Mus musculus) was “Non-toxic”. The Activity (SiHa [9]) was 2.7, the Activity (SiHa [10]) was “inactive” and the IC50 (SK-OV-3 [1]) was 6900 nM. The IC50 (SK-OV-3 [2]) was 0.028 nM, the “Ratio IC50” value (SK-OV-3 [3]) was 275 and the IC50 (HT-29 [4]) was 4600 nM. For the same compound, the IC50 (HT-29 [5]) was 0.018 nM, the “Ratio IC50” value (HT-29 [6]) was 330 and the IC50 (HCT-116 [11]) was 1700 nM. The IC50 (HCT-116 [12]) was 15 nM, the “Ratio IC50” value (HCT-116 [13]) was 110 and the IC50 (C-33-A [14]) was 500 nM. The IC50 (C-33-A [15]) was 3 nM, the “Ratio IC50” value (C-33-A [16]) was 240 and the IC50 (SiHa [17]) was 1700 nM. For the same compound, the IC50 (SiHa [18]) was 34 nM, the “Ratio IC50” value (SiHa [19]) was 71 and the IC50 (A549 [20]) was 950 nM. For the same compound, the IC50 (A549 [21]) was 35 nM, the “Ratio IC50” value (A549 [22]) was 30 and the IC50 (A549 [23]) was 860 nM. The IC50 (A549 [24]) was 6 nM, the “Ratio IC50” value (A549 [25]) was 140 and the IC50 [26] was 6300 nM. The IC50 [27] was 110 nM, the “Ratio IC50” value [28] was 180 and the IC50 (NCI-H460 [29]) was 3800 nM. The IC50 (NCI-H460 [30]) was 110 nM, the “Ratio IC50” value (NCI-H460 [31]) was 36 and the IC50 (PC-3 [32]) was 2900 nM. For the same compound, the IC50 (PC-3 [33]) was 37 nM, the “Ratio IC50” value (PC-3 [34]) was 180 and the IC50 (A-375 [35]) was 2900 nM. The IC50 (A-375 [36]) was 150 nM, the “Ratio IC50” value (A-375 [37]) was 19 and the Activity (HT-29 [38]) was over 10%.

With COC(=O)c1ccc2c3c(cc([N+](=O)[O-])c2c1)N(C(=O)c1cc2cc(OC)c(OC)c(OC)c2[nH]1)CC3CCl (configuration not stated) the IC50 (SK-OV-3 [1]) was 1100 nM, the IC50 (SK-OV-3 [2]) was 0.51 nM and the “Ratio IC50” value (SK-OV-3 [3]) was 4. For the same compound, the IC50 (HT-29 [4]) was 1900 nM, the IC50 (HT-29 [5]) was 0.81 nM and the “Ratio IC50” value (HT-29 [6]) was 3.2.

With COc1cc2cc(C(=O)N3CC(CCl)c4c3cc(N)c3cc(C(N)=O)ccc43)[nH]c2c(OC)c1OC (configuration not stated) the IC50 (SK-OV-3 [1]) was 34000 nM, the IC50 (SK-OV-3 [2]) was 27 nM and the “Ratio IC50” value (SK-OV-3 [3]) was 1.2. For the same compound, the IC50 (HT-29 [4]) was 59000 nM, the IC50 (HT-29 [5]) was 28 nM and the “Ratio IC50” value (HT-29 [6]) was 2.3.
